Experimental data published in PMC10432884 (Clinical and Translational Science, 2023).

What was measured:
healthy subjects = assay: First-in-human trial, food-interaction; assay type: in vivo
Outline: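 Safety covered all dosed subjects in the SAD, MAD and FI phases: AEs (MedDRA 21.1), concomitant medication, vital signs, ECGs, physical exams and safety labs. BP was taken after 5 min supine, then ≥1 min sitting and 1–3 min standing. Orthostasis was defined as an SBP fall ≥20 mmHg or DBP fall ≥10 mmHg within 3 min standing. TEAEs were summarized by treatment, organ class, severity and drug-relatedness.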

[1] = SAD phase pharmacokinetics; assay type: in vivo, human; settings: for AUC(0-t) / Tmax / AUC(0-inf) / Cmax / half-life: human, plasma, oral; for AUC(0-t): AUClast; for Tmax: T max; for AUC(0-inf): AUCinf; for Cmax: C max
Outline: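 Single oral doses of 0.3–50 mg after ≥10 h fast. Plasma (K-EDTA) was sampled predose and […]; urine was collected for 48 h. Assay was validated LC-MS/MS (plasma LLOQ 1.00 ng/mL; below-LLOQ set to 0). AUClast, Cmax and Tmax were derived at all doses; AUCinf, clearance and t1/2 from 10 mg upward. Urinary excretion and renal clearance were also derived. Steady-state time was estimated from these SAD data.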

[2] = FI sequence 10 mg Fasted‐Fed (n = 7)
[3] = FI sequence 10 mg Fed‐Fasted (n = 7)
[4] = both, 10 mg, GeoMean, SAD 10 mg

With `Fc1ccccc1Cc1nc(-c2nc(C(F)(F)F)n[nH]2)cn2ccnc12` [zagociguat, 8‐(2‐fluorobenzyl)‐6‐(3‐(trifluoromethyl)‐1H‐1,2,4‐triazol‐5‐yl)imidazo[1,2‐a]pyrazine] as the compound, how does the Orthostatic hypotension events (healthy subjects; FI phase) read?
The Orthostatic hypotension events was “No orthostatic hypotension events”.

And the “Subjects with dizziness TEAEs” value (healthy subjects; FI phase, 10 mg, fed and fasted)?
Its value is “Three”.

What about the “Subjects discontinued from study drug due to ≥1 TEAE” value (healthy subjects; [2]) of the same compound?
Its value is 0 n.

What about the “Subjects with ≥1 SAE” value (healthy subjects; [2]) of the same compound?
Its value is 0 n.

And the “Subjects with ≥1 study drug related TEAE” value (healthy subjects; [2])?
Its value is 2 n.

And the TEAEs (healthy subjects; [2])?
Its TEAEs is 7 n.

What about the “Subjects discontinued from study drug due to ≥1 TEAE” value (healthy subjects; [3]) of the same compound?
Its value is 0 n.

And the “Subjects with ≥1 SAE” value (healthy subjects; [3])?
The value was 0 n.

And the “Subjects with ≥1 study drug related TEAE” value (healthy subjects; [3])?
Its value is 1 n.

And the TEAEs (healthy subjects; [3])?
Its TEAEs is 7 n.

And the “Dose level from which detectable in urine” value ([1]; SAD)?
The value was 10 mg.

And the AUC(0-t) ([1]; both, 3 mg, GeoMean, SAD 3 mg)?
The AUC(0-t) was 11.4 µg·h/mL.

What about the AUC(0-t) ([1]; both, 3 mg, Median, SAD 3 mg) of the same compound?
The AUC(0-t) was 11.2 µg·h/mL.

And the Tmax ([1]; both, 3 mg, Median, SAD 3 mg)?
Its Tmax is 2.1 h.

What about the AUC(0-inf) [1, 4] of the same compound?
Its AUC(0-inf) is 92.3 µg·h/mL.

And the AUC(0-inf) ([1]; both, 10 mg, Median, SAD 10 mg)?
The AUC(0-inf) was 95 µg·h/mL.

What about the AUC(0-t) [1, 4] of the same compound?
The AUC(0-t) was 57.6 µg·h/mL.

And the AUC(0-t) ([1]; both, 10 mg, Median, SAD 10 mg)?
The AUC(0-t) was 57.9 µg·h/mL.

And the Cmax [1, 4]?
Its Cmax is 1190 ng/mL.

What about the Cmax ([1]; both, 10 mg, Median, SAD 10 mg) of the same compound?
The Cmax was 1290 ng/mL.

What about the Tmax ([1]; both, 10 mg, Median, SAD 10 mg) of the same compound?
The Tmax was 3.5 h.

What about the half-life ([1]; both, 10 mg, t 1/2, GeoMean, SAD 10 mg) of the same compound?
The half-life was 63.4 h.

What about the half-life ([1]; both, 10 mg, t 1/2, Median, SAD 10 mg) of the same compound?
Its half-life is 64.8 h.

And the Cmax ([1]; both, 20 mg, GeoMean, SAD 20 mg)?
Its Cmax is 2190 ng/mL.

What about the AUC(0-t) ([1]; 0.3 mg, GeoMean, SAD 0.3 mg) of the same compound?
Its AUC(0-t) is 1.06 µg·h/mL.

What about the AUC(0-t) ([1]; 0.3 mg, Median, SAD 0.3 mg) of the same compound?
The AUC(0-t) was 1.09 µg·h/mL.

And the Cmax ([1]; 0.3 mg, GeoMean, SAD 0.3 mg)?
The Cmax was 40 ng/mL.

What about the Cmax ([1]; 0.3 mg, Median, SAD 0.3 mg) of the same compound?
Its Cmax is 40.5 ng/mL.

And the Tmax ([1]; 0.3 mg, Median, SAD 0.3 mg)?
Its Tmax is 0.8 h.

What about the AUC(0-t) ([1]; 1 mg, GeoMean, SAD 1 mg) of the same compound?
Its AUC(0-t) is 4.34 µg·h/mL.

What about the AUC(0-t) ([1]; 1 mg, Median, SAD 1 mg) of the same compound?
The AUC(0-t) was 4.46 µg·h/mL.

And the Cmax ([1]; 1 mg, GeoMean, SAD 1 mg)?
Its Cmax is 142 ng/mL.

What about the Cmax ([1]; 1 mg, Median, SAD 1 mg) of the same compound?
The Cmax was 150 ng/mL.

What about the Tmax ([1]; 1 mg, Median, SAD 1 mg) of the same compound?
Its Tmax is 1 h.

And the Cmax ([1]; 3 mg, GeoMean, SAD 3 mg)?
The Cmax was 373 ng/mL.

What about the Cmax ([1]; 3 mg, Median, SAD 3 mg) of the same compound?
The Cmax was 372 ng/mL.

What about the AUC(0-inf) ([1]; 20 mg, GeoMean, SAD 20 mg) of the same compound?
Its AUC(0-inf) is 194 µg·h/mL.

What about the AUC(0-inf) ([1]; 20 mg, Median, SAD 20 mg) of the same compound?
The AUC(0-inf) was 180 µg·h/mL.

And the AUC(0-t) ([1]; 20 mg, GeoMean, SAD 20 mg)?
Its AUC(0-t) is 167 µg·h/mL.

What about the AUC(0-t) ([1]; 20 mg, Median, SAD 20 mg) of the same compound?
Its AUC(0-t) is 158 µg·h/mL.

What about the Cmax ([1]; 20 mg, Median, SAD 20 mg) of the same compound?
Its Cmax is 2260 ng/mL.

And the Tmax ([1]; 20 mg, Median, SAD 20 mg)?
The Tmax was 4 h.

And the half-life ([1]; 20 mg, t 1/2, GeoMean, SAD 20 mg)?
The half-life was 67.1 h.

What about the half-life ([1]; 20 mg, t 1/2, Median, SAD 20 mg) of the same compound?
Its half-life is 68 h.

What about the AUC(0-inf) ([1]; 30 mg, GeoMean, SAD 30 mg) of the same compound?
The AUC(0-inf) was 272 µg·h/mL.

And the AUC(0-inf) ([1]; 30 mg, Median, SAD 30 mg)?
The AUC(0-inf) was 288 µg·h/mL.

What about the AUC(0-t) ([1]; 30 mg, GeoMean, SAD 30 mg) of the same compound?
The AUC(0-t) was 251 µg·h/mL.

And the AUC(0-t) ([1]; 30 mg, Median, SAD 30 mg)?
The AUC(0-t) was 273 µg·h/mL.

What about the Cmax ([1]; 30 mg, GeoMean, SAD 30 mg) of the same compound?
The Cmax was 3370 ng/mL.

What about the Cmax ([1]; 30 mg, Median, SAD 30 mg) of the same compound?
The Cmax was 3650 ng/mL.

And the Tmax ([1]; 30 mg, Median, SAD 30 mg)?
Its Tmax is 4.5 h.

What about the half-life ([1]; 30 mg, t 1/2, GeoMean, SAD 30 mg) of the same compound?
The half-life was 65.7 h.

And the half-life ([1]; 30 mg, t 1/2, Median, SAD 30 mg)?
The half-life was 62.2 h.

What about the AUC(0-inf) ([1]; 50 mg, GeoMean, SAD 50 mg) of the same compound?
Its AUC(0-inf) is 478 µg·h/mL.

And the AUC(0-inf) ([1]; 50 mg, Median, SAD 50 mg)?
Its AUC(0-inf) is 471 µg·h/mL.

What about the AUC(0-t) ([1]; 50 mg, GeoMean, SAD 50 mg) of the same compound?
Its AUC(0-t) is 425 µg·h/mL.

And the AUC(0-t) ([1]; 50 mg, Median, SAD 50 mg)?
The AUC(0-t) was 427 µg·h/mL.

What about the Cmax ([1]; 50 mg, GeoMean, SAD 50 mg) of the same compound?
The Cmax was 5730 ng/mL.

What about the Cmax ([1]; 50 mg, Median, SAD 50 mg) of the same compound?
The Cmax was 5820 ng/mL.

And the Tmax ([1]; 50 mg, Median, SAD 50 mg)?
Its Tmax is 5 h.

What about the half-life ([1]; 50 mg, t 1/2, GeoMean, SAD 50 mg) of the same compound?
Its half-life is 57 h.

What about the half-life ([1]; 50 mg, t 1/2, Median, SAD 50 mg) of the same compound?
Its half-life is 57.3 h.

What about the half-life ([1]; Mean t 1/2, range, single administrations of 10–50 mg) of the same compound?
The half-life was 57 to 68 h.
